Measurements from article PMC8892681 (ACS Omega, 2022).
Entries after “also recorded” stand apart in the source; their conditions may differ. Like-named read-outs stand apart in the source and are kept apart here. Values belong to the molecule of their own block, whether it stands above or below them.

Experiments:
VREfm [1] = assay: MIC by broth microdilution against E. faecium; format: cell-based, Enterococcus faecium; conditions: for fold loss in activity against E. faecium: compared with analogue 1
HepG2 = conditions: cited from earlier work
[2] = tested on: E. faecium strain Aus0085; assay: Time-kill assay against E. faecium; format: cell-based, Enterococcus faecium
[3] = tested on: C. difficile strain EDN0008; assay: Time-kill assay against C. difficile; format: cell-based, Clostridioides difficile
VREfm [4] = conditions: range of clinically relevant E. faecium strains; cited from earlier work
human erythrocytes [5] = conditions: cited from earlier work
Caco-2 cell permeability = format: in vitro ADME; conditions: human, Caco-2, pH 7.4
C. difficile = assay: MIC by broth microdilution against C. difficile; format: cell-based, Clostridioides difficile
[6] = Pharmacokinetics and urinary/faecal recovery after oral administration in rats; format: in vivo, Sprague Dawley rats; conditions: 30 mg/kg; for AUC(0-inf) / Cmax / Tmax / half-life: male, Sprague Dawley, rat, plasma, po; for % dose in urine (0–48 h): unchanged compound, male Sprague Dawley rats, oral, mean ± SD n = 3
human erythrocytes [7] = assay: Haemolysis assay; format: cell-based; conditions: 1 h, 37 °C
How it was run: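 Human whole blood collected in K2-EDTA and pelleted at 500 g for 5 min. RBCs washed twice in saline and once in PBS, then diluted 1:50 in PBS. Test compound made at 20× in DMSO and added 1:20 (final 0.125−128 mg/L). Incubated 1 h at 37 °C. Controls were DMSO vehicle and 1% (v/v) Triton X-100. After centrifugation at 500g, supernatant A450 was read. Three biological replicates.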

Caco-2 cell monolayers = assay: Caco-2 cell permeability; format: in vitro ADME
[8] = exposure to 4 μg/mL, up to 48 h

Molecule: Cl.NCc1ccc(Oc2ccc(-c3noc(-c4ccc(O)cc4)n3)cc2)cc1 [15d, 4-(3-(4-(4-(Aminomethyl)phenoxy)phenyl)-1,2,4-oxadiazol-5-yl)phenol Hydrochloride]
fold loss in activity against E. faecium (VREfm [1]): 2 fold

Molecule: Cl.NCCc1ccccc1Oc1ccc(-c2noc(-c3ccc(O)cc3)n2)cc1 [15b, 4-(3-(4-(2-(2-Aminoethyl)phenoxy)phenyl)-1,2,4-oxadiazol-5-yl)phenol Hydrochloride]
fold loss in activity against E. faecium (VREfm [1]): 4 fold

Molecule: Cl.NCCCc1ccc(Oc2ccc(-c3noc(-c4ccc(O)cc4)n3)cc2)cc1 [15h, 4-(3-(4-(4-(3-Aminopropyl)phenoxy)phenyl)-1,2,4-oxadiazol-5-yl)phenol Hydrochloride]
fold increase in activity against E. faecium (VREfm [1]; propylamine versus ethylamine linker (15e)): 2 fold

Molecule: Cl.NCc1ccccc1Oc1ccc(-c2noc(-c3ccc(O)cc3)n2)cc1 [15a, 4-(3-(4-(2-(Aminomethyl)phenoxy)phenyl)-1,2,4-oxadiazol-5-yl)phenol Hydrochloride]
fold loss in activity against E. faecium (VREfm [1]): 4 fold

Molecule: Oc1ccc(-c2nc(-c3ccc(Oc4ccccc4)cc3)no2)cc1 [compound 1, 4-(3-(4-Phenoxyphenyl)-1,2,4-oxadiazol-5-yl)phenol]
HepG2 viability (HepG2; at concentrations higher than 2 μg/mL): reduced viability
toxicity against HepG2 (HepG2; at the E. faecium MIC90 (2 μg/mL)): not toxic
time to 100% kill of VREfm ([2]; 4 μg/mL): ≤ 24 h
time to 100% kill of VREfm ([2]; 8 μg/mL (2× MIC of 15e)): ≤ 1 h
regrowth of VREfm in time-kill assay [2, 8]: rebounding growth of VREfm was observed after 48 h
regrowth of VREfm in time-kill assay ([2]; exposure to 8 μg/mL): no rebounding growth observed
killing activity in time-kill assay [3]: rapid bactericidal activity
E. faecium MIC90 (VREfm [4]): 2 µg/mL
concentration leading to haemolysis in human erythrocytes (human erythrocytes [5]): > 64 µg/mL

Papp A→B at 120 min (Caco-2 cell permeability): 1.6 ± 0.13 ×10⁻⁶ cm/s
Papp B→A at 120 min (Caco-2 cell permeability): 12 ± 2.7 ×10⁻⁶ cm/s
efflux ratio at 120 min (Caco-2 cell permeability): 7.3
Molecule: COC(=O)c1ccccc1-c1c2ccc(=N)cc-2oc2cc(N)ccc12 [rhodamine 123]

C. difficile MIC (C. difficile; broth microdilution, 48 h anaerobic, biological triplicate): 2 µg/mL
Molecule: CN[C@H](CC(C)C)C(=O)N[C@H]1C(=O)N[C@@H](CC(N)=O)C(=O)N[C@H]2C(=O)N[C@H]3C(=O)N[C@H](C(=O)N[C@H](C(=O)O)c4cc(O)cc(O)c4-c4cc3ccc4O)[C@H](O)c3ccc(c(Cl)c3)Oc3cc2cc(c3O[C@@H]2O[C@H](CO)[C@@H](O)[C@H](O)[C@H]2O[C@H]2C[C@](C)(N)[C@H](O)[C@H](C)O2)Oc2ccc(cc2Cl)[C@H]1O [Vancomycin, vancomycin, reference compound]
killing activity in time-kill assay ([3]; C. difficile EDN0008, 1 at ≥2 × MIC (12–48 μg/mL), vancomycin 8 μg/mL): bacteriostatic activity

Molecule: CC(CN)c1ccc(Oc2ccc(-c3noc(-c4ccc(O)cc4)n3)cc2)cc1.Cl (racemic) [15f, (RS)-4-(3-(4-(4-(1-Aminopropan-2-yl)phenoxy)phenyl)-1,2,4-oxadiazol-5-yl)phenol Hydrochloride]
fold loss in potency against C. difficile (C. difficile; compared with the ethyl linker 15e): 5 fold

AUC(0-inf) [6]: 0.9 ± 0.22 µM·h
Cmax [6]: 160 ± 38 nM
Tmax [6]: 2.5 h
half-life [6]: 2 ± 0.3 h
% dose in urine (0–48 h) [6]: 0.08 ± 0.03%
Molecule: Cl.NCCc1ccc(Oc2ccc(-c3noc(-c4ccc(O)cc4)n3)cc2)cc1 [15e, 4-(3-(4-(4-(2-Aminoethyl)phenoxy)phenyl)-1,2,4-oxadiazol-5-yl)phenol Hydrochloride]
time to 100% kill of VREfm ([2]; 4 μg/mL): ≤ 24 h
time to 100% kill of VREfm ([2]; 8 μg/mL (2× MIC of 15e)): ≤ 1 h
regrowth of VREfm in time-kill assay [2, 8]: remained undetectable
regrowth of VREfm in time-kill assay ([2]; exposure to 8 μg/mL): no rebounding growth observed
time to 100% kill of C. difficile [3]: ≤ 3 h
concentration leading to substantial levels of haemolysis (human erythrocytes [7]): ≥ 64 µg/mL
fold loss in activity against E. faecium (VREfm [1]): 2 fold

AUC(0-inf) [6]: 0.28 ± 0.27 µM·h
Cmax [6]: 39 ± 46 nM
Tmax [6]: 2.8 ± 2 h
half-life [6]: 5.3 ± 2.1 h
% dose in urine (0–48 h) [6]: 0.06 ± 0.03%
Molecule: C[N+](C)(C)CCc1ccc(Oc2ccc(-c3noc(-c4ccc(O)cc4)n3)cc2)cc1.[I-] [26a, 2-(4-(4-(5-(4-Hydroxyphenyl)-1,2,4-oxadiazol-3-yl)phenoxy)phenyl)-N,N,N-trimethylethan-1-aminium Iodide]
permeability across Caco-2 cell monolayer (in words) (Caco-2 cell monolayers; not detected in acceptor chamber, fully recovered in donor chamber): complete impermeability; also recorded: no detectable permeability
fold decrease in activity against E. faecium (VREfm [1]; compared with the primary amine 15e): 2 fold

Papp A→B at 120 min (Caco-2 cell permeability): 42 ± 2.5 ×10⁻⁶ cm/s
Molecule: CC(C)NCC(O)COc1cccc2ccccc12 (centres unmarked) [propranolol]

Papp (Caco-2 cell monolayers; low permeability marker, acceptor solution): < 1 10^–6 cm/s
Molecule: lucifer yellow

Molecule: O=C(O)CCc1ccc(Oc2ccc(-c3noc(-c4ccc(O)cc4)n3)cc2)cc1 [9g, 3-(4-(4-(5-(4-Hydroxyphenyl)-1,2,4-oxadiazol-3-yl)phenoxy)phenyl)propanoic Acid]
fold loss in potency against C. difficile (C. difficile; 4 position versus same substituent at 2 and 3 positions / analogue 1): 4 fold
